What all share (type): functional
Assay [1] concerns Haemophilus influenzae. Description: Antimicrobial activity against gBLPACR-2 Haemophilus influenzae by agar dilution method. In outline:
(§1)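 Agar dilution MICs on Mueller-Hinton agar with 0.5% yeast extract, 2% defibrinated heat-treated horse blood and 15 μg/ml β-NAD+. Plates read after 20 h at 37°C in 5% CO2. Paediatric clinical isolates (2005–2008) assigned to genetic β-lactam resistance class by PCR. Values are MIC range, MIC50 and MIC90 per class.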

Assay [2] concerns Haemophilus influenzae. Description: Antimicrobial activity against gBLNAS Haemophilus influenzae by agar dilution method. Summed up: (§2)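 Agar dilution on Mueller-Hinton agar with 0.5% yeast extract, 2% defibrinated heat-treated horse blood and 15 μg/ml β-NAD+. Plates were incubated 20 h at 37°C in 5% CO2, and the MIC was read. Clinical pediatric isolates (2005–2008) were assigned to genetic resistance classes by PCR.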

Assay [3] has as its system Haemophilus influenzae. Description: Antimicrobial activity against gLow-BLNAR Haemophilus influenzae by agar dilution method. In outline: as §2
For assay [4], the system named is Haemophilus influenzae. Nature of the assay: Antimicrobial activity against gBLNAR Haemophilus influenzae by agar dilution method. Summed up: as §1
The subject of assay [5] is Haemophilus influenzae. Nature of the assay: Antimicrobial activity against gBLPACR-1 Haemophilus influenzae by agar dilution method. In outline:
as §2

Assay [6] relates to Haemophilus influenzae. Nature of the assay: Antimicrobial activity against gBLPAR-TEM1 Haemophilus influenzae by agar dilution method. Summed up:
as §1

Assay [7] deals with Haemophilus influenzae. Nature of the assay: Bactericidal activity against gBLNAR Haemophilus influenzae JPH002 assessed as reduction in bacterial load at MIC after 2 hrs by time-kill analysis in presence of 10% human serum. In outline:
(§3)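 Colonies precultured on chocolate agar were suspended in MH broth to 0.5 McFarland, diluted 10-fold in MH broth with yeast extract, horse blood and β-NAD+, then grown 120 min at 37°C. 500 μl was inoculated into 9.5 ml of the same supplemented broth containing drug at the MIC or 2× MIC, with or without 10% fresh human serum. Tubes were incubated static and viable counts sampled at set intervals.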

Assay [8] has as its system Haemophilus influenzae. Description: Bactericidal activity against gBLNAR Haemophilus influenzae JPH1306 assessed as reduction in bacterial load at MIC after 6 hrs by time-kill analysis in presence of 10% human serum. Summed up: as §3
Assay [9] relates to Haemophilus influenzae. Nature of the assay: Bactericidal activity against gBLNAR Haemophilus influenzae JPH1306 assessed as reduction in bacterial load at MIC after 4 hrs by time-kill analysis. In outline: as §3
For assay [10], the system named is Haemophilus influenzae. Description: Bactericidal activity against gBLNAR Haemophilus influenzae JPH1306 assessed as reduction in bacterial load at MIC after 2 hrs by time-kill analysis in presence of 10% human serum. In outline:
as §3

The test system of assay [11] is Haemophilus influenzae. Description: Bactericidal activity against gBLNAR Haemophilus influenzae JPH1306 assessed as reduction in bacterial load at MIC after 4 hrs by time-kill analysis in presence of 10% human serum. Summed up:
as §3

Assay [12] concerns Haemophilus influenzae. Nature of the assay: Bactericidal activity against gBLNAR Haemophilus influenzae JPH1306 assessed as reduction in bacterial load at MIC after 6 hrs by time-kill analysis. Summed up:
as §3

Assay [13] has as its system Haemophilus influenzae. Nature of the assay: Bactericidal activity against gBLNAR Haemophilus influenzae JPH002 assessed as reduction in bacterial load at MIC after 6 hrs by time-kill analysis. In outline:
as §3

In assay [14] the test system is Haemophilus influenzae. Description: Bactericidal activity against gBLNAR Haemophilus influenzae JPH002 assessed as reduction in bacterial load at MIC after 4 hrs by time-kill analysis. Summed up:
as §3

The subject of assay [15] is Haemophilus influenzae. Description: Bactericidal activity against gBLNAR Haemophilus influenzae JPH002 assessed as reduction in bacterial load at MIC after 6 hrs by time-kill analysis in presence of 10% human serum. Summed up: as §3
Assay [16] relates to Haemophilus influenzae. Nature of the assay: Bactericidal activity against gBLNAR Haemophilus influenzae JPH002 assessed as reduction in bacterial load at MIC after 4 hrs by time-kill analysis in presence of 10% human serum. Summed up: as §3

Values after ≈ are worked out from the molar mass of the structure shown.

The text below walks through data of ChEMBL document CHEMBL1649324, “In vitro activity of tebipenem, a new oral carbapenem antibiotic, against beta-lactamase-nonproducing, ampicillin-resistant Haemophilus influenzae” (2010).

`C[C@@H](O)[C@H]1C(=O)N2C(C(=O)O)=C(S[C@@H]3CN[C@H](C(=O)N(C)C)C3)[C@H](C)[C@H]12` [MEROPENEM]: the MIC against Haemophilus influenzae [1] is 0.063 µg/mL (≈ 0.164 µM); in the assay on Haemophilus influenzae [5], 0.063 µg/mL (≈ 0.164 µM); against Haemophilus influenzae [6], 0.031 µg/mL (≈ 0.0808 µM). For the same molecule, the results for the MIC50 against Haemophilus influenzae [2], with Haemophilus influenzae [3] and with Haemophilus influenzae [4] were 0.063 µg/mL (≈ 0.164 µM), 0.12 µg/mL (≈ 0.313 µM) and 0.25 µg/mL (≈ 0.652 µM), respectively. The MIC90 against Haemophilus influenzae [2] worked out at 0.12 µg/mL (≈ 0.313 µM); with Haemophilus influenzae [3] it was 0.25 µg/mL (≈ 0.652 µM); in the assay on Haemophilus influenzae [4] it was 0.5 µg/mL (≈ 1.3 µM).
In the case of `CC1(C)S[C@@H]2[C@H](NC(=O)[C@H](N)c3ccc(O)cc3)C(=O)N2[C@H]1C(=O)O` [AMOXICILLIN], the MIC against Haemophilus influenzae [1] is 2 µg/mL (≈ 5.47 µM); against Haemophilus influenzae [5], 8 µg/mL (≈ 21.9 µM); in the assay with Haemophilus influenzae [6], 8 µg/mL (≈ 21.9 µM). Besides, the MIC50 amounted to 0.5 µg/mL (≈ 1.37 µM) against Haemophilus influenzae [2], 2 µg/mL (≈ 5.47 µM) in the assay with Haemophilus influenzae [3] and 8 µg/mL (≈ 21.9 µM) against Haemophilus influenzae [4]. In addition, the MIC90 against Haemophilus influenzae [2] was found to be 0.5 µg/mL (≈ 1.37 µM); in the assay with Haemophilus influenzae [3], 4 µg/mL (≈ 10.9 µM); against Haemophilus influenzae [4] it was 32 µg/mL (≈ 87.6 µM).
Turning to `CC[C@H]1OC(=O)[C@H](C)[C@@H](O[C@H]2C[C@@](C)(OC)[C@@H](O)[C@H](C)O2)[C@H](C)[C@@H](O[C@@H]2O[C@H](C)C[C@H](N(C)C)[C@H]2O)[C@](C)(O)C[C@@H](C)CN(C)[C@H](C)[C@@H](O)[C@]1(C)O` [AZITHROMYCIN], the MIC was determined as 2 µg/mL (≈ 2.67 µM) in the assay on Haemophilus influenzae [1], 2 µg/mL (≈ 2.67 µM) against Haemophilus influenzae [5] and 1 µg/mL (≈ 1.34 µM) in the assay with Haemophilus influenzae [6]. Besides, the MIC50 against Haemophilus influenzae [2], with Haemophilus influenzae [3] and with Haemophilus influenzae [4] was 2 µg/mL (≈ 2.67 µM) each time. Besides, the figures for the MIC90 in the assay on Haemophilus influenzae [2], against Haemophilus influenzae [3] and in the assay on Haemophilus influenzae [4] were 4 µg/mL (≈ 5.34 µM), 2 µg/mL (≈ 2.67 µM) and 4 µg/mL (≈ 5.34 µM), respectively.
As to `CO/N=C(\C(=O)N[C@@H]1C(=O)N2C(C(=O)O)=C(COC(C)=O)CS[C@H]12)c1csc(N)n1` [CEFOTAXIME], the MIC in the assay with Haemophilus influenzae [1] came out at 0.25 µg/mL (≈ 0.549 µM); against Haemophilus influenzae [5] it was 0.031 µg/mL (≈ 0.0681 µM); against Haemophilus influenzae [6] it was 0.008 µg/mL (≈ 0.0176 µM). Moreover, the MIC50 against Haemophilus influenzae [2] amounted to 0.016 µg/mL (≈ 0.0351 µM); in the assay on Haemophilus influenzae [3], 0.031 µg/mL (≈ 0.0681 µM); with Haemophilus influenzae [4] it was 0.5 µg/mL (≈ 1.1 µM). The MIC90 against Haemophilus influenzae [2] is 0.031 µg/mL (≈ 0.0681 µM); in the assay with Haemophilus influenzae [3] it was 0.12 µg/mL (≈ 0.263 µM); with Haemophilus influenzae [4] it was 1 µg/mL (≈ 2.2 µM).
`CC[C@H]1OC(=O)[C@H](C)[C@@H](O[C@H]2C[C@@](C)(OC)[C@@H](O)[C@H](C)O2)[C@H](C)[C@@H](O[C@@H]2O[C@H](C)C[C@H](N(C)C)[C@H]2O)[C@](C)(OC)C[C@@H](C)C(=O)[C@H](C)[C@@H](O)[C@]1(C)O` [CLARITHROMYCIN]: the MIC with Haemophilus influenzae [1], in the assay with Haemophilus influenzae [5] and against Haemophilus influenzae [6] was 8 µg/mL (≈ 10.7 µM) each time. For the same molecule, the MIC50 in the assay with Haemophilus influenzae [2], against Haemophilus influenzae [3] and in the assay on Haemophilus influenzae [4] was 8 µg/mL (≈ 10.7 µM) each time. Moreover, the MIC90 in the assay with Haemophilus influenzae [2], in the assay on Haemophilus influenzae [3] and with Haemophilus influenzae [4] was 16 µg/mL (≈ 21.4 µM) in each case.
As for `C[C@@H](O)[C@H]1C(=O)N2C(C(=O)O)=C(SC3CN(C4=NCCS4)C3)[C@H](C)[C@H]12` [TEBIPENEM], the MIC in the assay on Haemophilus influenzae [1] was found to be 0.25 µg/mL (≈ 0.652 µM); with Haemophilus influenzae [5], 0.12 µg/mL (≈ 0.313 µM); with Haemophilus influenzae [6] it was 0.063 µg/mL (≈ 0.164 µM). For the same molecule, the log10cfu with Haemophilus influenzae [7], with Haemophilus influenzae [8], in the assay with Haemophilus influenzae [9], in the assay on Haemophilus influenzae [10], in the assay with Haemophilus influenzae [11] and with Haemophilus influenzae [12] was 3 each time. Also, the log10cfu with Haemophilus influenzae [13], with Haemophilus influenzae [14], in the assay on Haemophilus influenzae [15] and in the assay with Haemophilus influenzae [16] was 3 in each case. Moreover, the values for the MIC50 against Haemophilus influenzae [2], in the assay with Haemophilus influenzae [3] and in the assay on Haemophilus influenzae [4] were 0.063 µg/mL (≈ 0.164 µM), 0.25 µg/mL (≈ 0.652 µM) and 0.25 µg/mL (≈ 0.652 µM), respectively. Also, the MIC90 stood at 0.12 µg/mL (≈ 0.313 µM) against Haemophilus influenzae [2], 0.5 µg/mL (≈ 1.3 µM) with Haemophilus influenzae [3] and 1 µg/mL (≈ 2.61 µM) in the assay on Haemophilus influenzae [4].
On to `C=CC1=C(C(=O)O)N2C(=O)[C@@H](NC(=O)/C(=N\O)c3csc(N)n3)[C@H]2SC1` [CEFDINIR], for which the MIC worked out at 8 µg/mL (≈ 20.2 µM) against Haemophilus influenzae [1], 0.5 µg/mL (≈ 1.26 µM) in the assay with Haemophilus influenzae [3], 1 µg/mL (≈ 2.53 µM) in the assay on Haemophilus influenzae [5] and 0.25 µg/mL (≈ 0.632 µM) with Haemophilus influenzae [6]. Besides, the MIC50 against Haemophilus influenzae [2] was 0.25 µg/mL (≈ 0.632 µM); in the assay with Haemophilus influenzae [3] it was 0.5 µg/mL (≈ 1.26 µM); in the assay with Haemophilus influenzae [4], 8 µg/mL (≈ 20.2 µM). Besides, the MIC90 in the assay with Haemophilus influenzae [2] was determined as 0.5 µg/mL (≈ 1.26 µM); in the assay on Haemophilus influenzae [3], 2 µg/mL (≈ 5.06 µM); in the assay on Haemophilus influenzae [4], 32 µg/mL (≈ 80.9 µM).
Consider `CC1(C)S[C@@H]2[C@H](NC(=O)[C@H](N)c3ccccc3)C(=O)N2[C@H]1C(=O)O` [AMPICILLIN], for which the MIC against Haemophilus influenzae [1] was 2 µg/mL (≈ 5.72 µM); against Haemophilus influenzae [5] it was 8 µg/mL (≈ 22.9 µM); against Haemophilus influenzae [6], 8 µg/mL (≈ 22.9 µM). Moreover, the MIC50 in the assay with Haemophilus influenzae [2] came out at 0.25 µg/mL (≈ 0.715 µM); against Haemophilus influenzae [3], 1 µg/mL (≈ 2.86 µM); in the assay on Haemophilus influenzae [4] it was 2 µg/mL (≈ 5.72 µM). Also, the MIC90 with Haemophilus influenzae [2] was found to be 0.5 µg/mL (≈ 1.43 µM); against Haemophilus influenzae [3] it was 1 µg/mL (≈ 2.86 µM); against Haemophilus influenzae [4], 8 µg/mL (≈ 22.9 µM).
